Read-outs that look alike come from different tables or passages of the source.
Tests used:
[1] = test system: MMUT variants G648D, V633G, G717V, P86L, Y100C, Y231N; experiment: Activity screen; type: biochemical, human; conditions: cobamide 1 μM, variants 0.1 μM (G717V 1 μM), 30 minutes
Method in brief: (§1)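 At 30 °C, reaction was started with thiokinase, MgCl₂, ADP and methylmalonyl-CoA. Final levels were cofactor 1 μM and (R)-methylmalonyl-CoA 2 mM. Enzyme was WT 0.01 μM, G717V 1 μM, other variants 0.1 μM. After 30 min, an aliquot went into 2.5 mM DTNB; CoA was taken from A412 (ε 14,150 M⁻¹ cm⁻¹).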

MMUT WT = biological target: T1, MMUT WT (Homo sapiens, UniProt P22033); experiment: Activity screen; type: biochemical; conditions: cobamide 1 μM, MMUT WT 0.01 μM, 30 minutes
T1 sequence (P22033 33-750): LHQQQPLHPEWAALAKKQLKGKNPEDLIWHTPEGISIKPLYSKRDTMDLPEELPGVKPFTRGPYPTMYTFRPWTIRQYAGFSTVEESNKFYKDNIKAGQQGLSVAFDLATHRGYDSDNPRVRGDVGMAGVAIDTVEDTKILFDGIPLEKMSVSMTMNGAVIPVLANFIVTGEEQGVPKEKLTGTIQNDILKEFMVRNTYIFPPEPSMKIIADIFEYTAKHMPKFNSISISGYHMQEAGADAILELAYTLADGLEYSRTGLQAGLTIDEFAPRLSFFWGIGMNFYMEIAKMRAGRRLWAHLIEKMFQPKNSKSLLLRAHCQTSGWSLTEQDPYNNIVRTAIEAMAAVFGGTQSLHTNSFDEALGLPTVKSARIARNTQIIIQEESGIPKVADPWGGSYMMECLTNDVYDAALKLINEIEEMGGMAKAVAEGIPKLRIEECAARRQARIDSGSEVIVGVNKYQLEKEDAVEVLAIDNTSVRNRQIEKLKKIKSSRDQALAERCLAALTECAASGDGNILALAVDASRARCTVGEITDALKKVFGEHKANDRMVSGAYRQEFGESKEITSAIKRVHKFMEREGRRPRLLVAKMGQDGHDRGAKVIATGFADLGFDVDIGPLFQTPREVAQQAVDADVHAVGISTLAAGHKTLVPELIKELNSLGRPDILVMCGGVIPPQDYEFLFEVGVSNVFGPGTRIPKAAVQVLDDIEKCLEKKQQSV
Method in brief: as §1

[2] = biological target: T2, MMUT (methylmalonyl-CoA mutase) (Homo sapiens, UniProt P22033); conditions: read-out: KM, app; previously reported value ref 57; cited from earlier work
T2 sequence (P22033 33-750): T1 sequence (P22033 33-750)

[3] = biological target: T2, MMUT (methylmalonyl-CoA mutase); experiment: Coupled thiokinase/DTNB spectrophotometric MMUT activity assay; type: biochemical
Method in brief: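 In the coupled kinetic assay, succinyl-CoA was converted by thiokinase to CoA, which was detected spectrophotometrically with DTNB. C-terminally His-tagged MMUT was at 10 nM. Enzymatically made (R)-methylmalonyl-CoA was fixed at 4 mM. Adenosylated cofactor was varied per cofactor, from 0.031 μM at lowest to 12 μM at highest. K_M,app and k_cat come from ≥5 replicates over ≥2 independent experiments and two biological samples.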

[4] = biological target: T2, MMUT (methylmalonyl-CoA mutase); experiment: Cobamide equilibrium binding by quenching of intrinsic protein fluorescence; conditions: MMUT 0.2 μM, fluorescence quenching
Method in brief: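 Fluorescence quenching used MMUT at 0.2 μM, from N-terminal His-tag (E. coli BL21(DE3)pLysS) and C-terminal His-tag preparations. Adenosylated cofactor was titrated at 0.19–2.5 μM or 0.23–2.5 μM, depending on cofactor class. Plate-reader excitation/emission was 282/340 nm. Kd came from a quadratic fit allowing for ligand depletion. Values were averaged over ≥5 technical replicates from ≥2 independent experiments.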

[5] = biological target: T2, MMUT (methylmalonyl-CoA mutase); conditions: cited from earlier work

In the case of `C/C1=C2/[N-][C@H]([C@H](CC(N)=O)[C@@]2(C)CCC(=O)NC[C@@H](C)OP(=O)([O-])O[C@H]2[C@@H](O)[C@@H](n3cnc4cc(C)c(C)cc43)O[C@@H]2CO)[C@]2(C)N=C(/C(C)=C3N=C(/C=C4N=C1[C@@H](CCC(N)=O)C\4(C)C)[C@@H](CCC(N)=O)[C@]\3(C)CC(N)=O)[C@@H](CCC(N)=O)[C@]2(C)CC(N)=O.[CH2-][C@H]1O[C@@H](n2cnc3c(N)ncnc32)[C@H](O)[C@@H]1O.[Co]` [AdoCbl, adenosylcobalamin, reference compound], the “activity of MMUT variants with the cobamide (in words)” value [1] is listed as “significantly reduced specific activity”, the “activity of WT MMUT with the cobamide (in words)” value (MMUT WT) is listed as “active” and the Km [2] is listed as 0.05 µM. The “MMUT activity with the cobamide (in words)” value ([3]; coupled spectrophotometric assay) was “active”, the Km ([3]; read-out: KM, app, methylmalonyl-CoA 4 mM, MMUT 10 nM) was 0.04 ± 0.02 µM and the Kd [4] was 80 ± 30 nM. The Kd ([5]; previous study of MMUT ref 49) was 40 nM and the Kd ([5]; previous study of MMUT ref 50) was 270 ± 110 nM.
